MrgX1 antag: antagonists of human MrgX1 receptor. Q96LB2. MRGX1-HEK293 calcium flux, Fluo-4, BAM8-22 antagonism; hits give low values. B-score at 10 µM. hit rate 1.3% among 310,000. AID 588676;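 active = calcium-response B-score plate-corrected more than 3 library SD below zero, starting fluorescence within 5 deviations, no agonist response on first addition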;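 also: peak minus trough fluorescence over baseline after final BAM8-22 challenge near maximal dose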
Target sequence (Q96LB2 whole entry, looked up): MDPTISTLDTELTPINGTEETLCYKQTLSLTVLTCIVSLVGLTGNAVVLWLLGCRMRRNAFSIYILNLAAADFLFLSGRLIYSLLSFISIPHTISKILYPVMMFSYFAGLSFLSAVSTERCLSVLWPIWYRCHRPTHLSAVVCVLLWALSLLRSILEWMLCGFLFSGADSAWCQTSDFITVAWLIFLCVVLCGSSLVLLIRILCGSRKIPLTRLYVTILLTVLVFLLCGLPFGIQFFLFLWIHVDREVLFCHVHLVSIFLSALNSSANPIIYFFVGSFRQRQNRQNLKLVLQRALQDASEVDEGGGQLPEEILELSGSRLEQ
RGS4 act: potentiators or activators of RGS4. HEK293 M3R/inducible RGS4, carbachol calcium flux Fluo4; hits give low values. B-score at 10 µM. hit rate 0.92% among 310,000;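 active = B-score of the integrated calcium signal more than 4 SD below the library mean, with starting fluorescence not abnormally high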;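 also: negative B-score means reduced calcium response which marks RGS4 activation or potentiation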
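test system = HEK293 cells with stable M3R and inducible RGS4 | schedule = recording 10 s baseline at 1 Hz, 100 s post-agonist | technique = Fluo4-AM (2 µM) calcium-flux fluorescence, kinetic read | measure = Agonist-evoked peak-minus-minimum fluorescence over baseline, integrated ratio, B score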
MrgX1 PAM: allosterically activates human MrgX1 receptor signaling | Q96LB2 | MrgX1-HEK293, Fluo-4 calcium flux, FDSS; hits give high values | B-score at 10 µM | hit rate 0.63% among 310,000 | AID 588675;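 active = plate-corrected calcium response at least 3 library SD above typical, normal starting fluorescence, not activating the receptor alone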;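 also: compound read alongside a low EC10 to EC30 dose of BAM8-22 agonist; peak minus trough fluorescence over baseline measured at the second addition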
RGS4 block: human RGS4 inhibition; P49798; HEK293 M3R/RGS4 inducible, Fluo-4 calcium flux; hits give high values; triggered by carbachol at its EC20; B-score at 10 µM; hit rate 0.45% among 310,000;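 active = B-score, a plate-corrected calcium signal, over three deviations above library mean, with baseline fluorescence within five deviations of library mean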;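 also: RGS4 expression induced by doxycycline in cells with stable M3 receptor; B-score is computed from the integrated fluorescence ratio over baseline after carbachol; higher B-score means a larger calcium signal and so more RGS4 inhibition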
Target sequence (P49798 whole entry, looked up): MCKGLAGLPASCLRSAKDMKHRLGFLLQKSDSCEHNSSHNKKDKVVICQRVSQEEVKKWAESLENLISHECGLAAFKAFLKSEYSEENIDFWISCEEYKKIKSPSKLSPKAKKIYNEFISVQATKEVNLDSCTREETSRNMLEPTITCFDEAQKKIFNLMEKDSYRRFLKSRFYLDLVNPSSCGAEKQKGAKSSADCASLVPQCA
MrgX1 agonist: agonists of human MrgX1 receptor. Q96LB2. MrgX1-HEK293 cells, Fluo-4 calcium fluorescence, agonist mode; hits give high values. B-score at 10 µM. hit rate 0.44% among 310,000;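 active = calcium response B-score plate-corrected fluorescence ratio at least 3 library SD, with starting fluorescence B-score inside 5 SD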
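Material: MrgX1-expressing HEK293 cells; input: 15,000 cells per well; doses: test compound given as first of three sequential additions; schedule: overnight plating before 1 h dye loading; technique: Fluo-4 NW calcium-flux fluorescence, kinetic read; evaluation: baseline-normalised fluorescence change ratio, B-scored; control set: plate-wise positive and negative controls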
Kir21 inh: inhibitors of mouse Kir2.1 inward-rectifier potassium channel; P35561; HEK293-Kir2.1, FluxOR thallium flux fluorescence; hits give low values; B-score at 10 µM; hit rate 0.85% among 310,000;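 active = fluorescence ratio B-score at or below minus 3 SD of library scores, with starting-brightness B-score within 2 SD, cut at about -4.2 in these data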;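 also: channel flux triggered by added potassium and thallium sulfate stimulus; B-score of peak minus minimum fluorescence over baseline after thallium stimulus; more negative B-score means stronger Kir2.1 block with less thallium influx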
MrgX1 antag conf: confirmation of human MrgX1 receptor antagonists; shares compounds with MrgX1 antag; MrgX1-HEK293, BAM8-22 calcium flux, Fluo-4; hits give low values; remaining BAM8-22 calcium response % of control (hits give low values), % at 10 µM; hit rate 19% among 2,300; AID 602420;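 active = remaining agonist calcium response no higher than 100% minus 3 SD of agonist-only control wells, with starting fluorescence near control levels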;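 also: agonist BAM8-22 given at a near maximal EC90 to ECmax level; peak minus minimum fluorescence divided by baseline after agonist addition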
HEK293 Ca flux: MrgX1 antagonist counter-screen hit in parental HEK293 cells; hit rate 2% among 4,000; shares compounds with MrgX1 antag; Fluo-4 calcium fluorescence, FDSS; fluorescence ratio F(max-min)/F0 at 10 µM;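 active = duplicate-averaged calcium fluorescence ratio at least three times the standard deviation of buffer wells, a nonspecific response in parental cells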
HEK293 Ca counter: counter-screen for MrgX1 allosteric activators: effect in parental HEK293 cells; hit rate 0.4% among 4,000; fluorescence ratio F(max-min)/F0 at 10 µM; parental HEK293 calcium flux, Fluo-4 fluorescence ratio; hits give high values; shares compounds with MrgX1 antag;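 active = calcium fluorescence ratio, averaged over duplicates, at least 3 SD of the buffer-well ratio, meaning a nonspecific response in receptor-free cells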;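 also: untransfected parental HEK293 lacking MrgX1 used as counterscreen for MrgX1 allosteric activators; fluorescence change taken during the second addition on a kinetic imager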
HEK293 Ca cntr2: MrgX1 activator counter-screen hit in parental HEK293 cells; shares compounds with MrgX1 antag; Fluo-4 calcium fluorescence (FDSS); hits give high values; fluorescence ratio F(max-min)/F0 at 10 µM; hit rate 8.7% among 4,000; AID 624115;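 active = calcium fluorescence ratio at least three times the spread of buffer wells, meaning a non-specific response in parental cells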
The depositor's hits bear a star; i = inactive; · = no result shown. Shown are actives, neighbours in structure and some others; about 4.1% of the full set was active somewhere.

SMILES	MrgX1 antag	RGS4 act	MrgX1 PAM	RGS4 block	MrgX1 agonist	Kir21 inh	MrgX1 antag conf	HEK293 Ca flux	HEK293 Ca counter	HEK293 Ca cntr2
COC(=O)c1ccc(Nc2ncnc3c2cnn3-c2cccc(C)c2)cc1	-4.8*	i	i	i	i	0.29	i	i	i	i
CCOc1ccc(S(=O)(=O)n2c(C)nc3ccccc32)cc1	i	·	i	·	i	·	·	·	·	·
CN(Cc1ccc(F)cc1)C(=O)c1cccc(S(=O)(=O)N2CCN(c3ccccc3)CC2)c1	i	i	i	i	i	-0.99	·	·	·	·
O=C(NC1CC2CCCC(C1)N2S(=O)(=O)c1ccccc1)c1ccccc1 (centres undefined)	i	i	i	i	i	1.1	·	·	·	·
Fc1ccc(CSc2nsc(SCc3ccc(F)cc3)n2)cc1	i	i	i	i	i	0.9	·	·	·	·
CN(C)c1ccc(/C=C2/NC(=O)NC2=O)cc1	i	i	i	i	i	1.1	·	·	·	·
S=c1[nH]ccn1Cc1ccccc1	i	i	i	i	i	0.3	·	·	·	·
O=C(Nc1ncc2c(n1)-c1ccccc1CC2)c1ccc(Cl)cc1	-5.2*	i	i	i	i	-0.3	i	i	i	i
C(=N\c1nc2ccccc2n1CCN1CCOCC1)/c1cccs1	i	i	i	i	i	0.48	·	·	·	·
CCC(=O)Nc1nc(N)n(-c2ccccc2)n1	-6.9*	i	i	i	i	0.31	i	i	i	i
COc1ccc(CCC(=O)Nc2ccc(Cl)c(S(=O)(=O)N3CCCC3)c2)cc1	-5.9*	i	i	i	i	-0.83	78%*	i	i	i
COc1cc2c(cc1OC)C(C)N(C(=O)c1cc(C)on1)CC2 (centres undefined)	-6.3*	i	i	i	i	0.81	85%*	i	i	i
CCCN(CCC)S(=O)(=O)c1ccc(C(=O)Nc2nc3c(s2)CCc2ccccc2-3)cc1	-5.2*	i	i	i	i	-1.2	i	i	i	i
COc1cccc2cc(-c3cn4ccc(C)cc4n3)c(=O)oc12	i	i	i	i	i	-0.11	·	·	·	·
O=C(NCc1ccc(N2CCCC2=O)cc1)Nc1cccc2ccccc12	i	i	i	i	i	0.82	·	·	·	·
COc1ccc(CN(C)CC2CCCN(CCc3ccc(Cl)cc3)C2)cc1OC (centres undefined)	i	i	i	i	i	-6.2	·	·	·	·
COc1ccc(NC(=O)CCNS(=O)(=O)c2cccc3nonc23)cc1Cl	i	i	i	i	i	-1	·	·	·	·
O=C(O)Cn1cnc2c(oc3ccccc32)c1=O	i	i	i	i	i	-0.23	·	·	·	·
CCc1nnc(NC(=O)c2nc(S(=O)(=O)Cc3ccc(C)cc3)ncc2Cl)s1	-7.2*	i	i	i	i	-2.1	73%*	i	i	i
Cc1ccc2[nH]c3c(NCc4ccccc4)ncnc3c2c1	-7.4*	i	i	i	i	-0.89	i	i	i	i
COc1ccc(Nc2cc3n(c(=O)n2)CCc2cc(OC)c(OC)cc2-3)c(C)c1	-6.3*	i	i	i	i	-0.35	i	i	i	i
CN(C)c1cccc(NC(=O)CCc2ccccc2)c1	i	i	i	i	i	0.9	·	·	·	·

Bioassay records (PubChem)
